Results on four compounds are retold here after ChEMBL document CHEMBL1123937, “(5Z)-7-(2,2-Dimethyl-4-phenyl-1,3-dioxan-cis-5-yl)heptenoi c acid: a specific thromboxane A2 receptor antagonist” (J Med Chem, 1987).

Some results are limits rather than exact numbers.

For test [1], the species on record is Cavia porcellus. The test is described as follows: Ability to inhibit the contractile effect of PGF2-alpha on guinea pig trachea. The conditions noted are these: read-out: pA2 (converted).
The species named for test [2] is Homo sapiens. The test is described as follows: Compound was tested for the concentration in human platelet -rich plasma that did not modify PGI-2 inhibition of ADP- induced aggregation. Format: functional.
The species named for test [3] is Oryctolagus cuniculus. The test is described as follows: Ability to inhibit the contractile effect of PGE-2 on rabbit aorta was determined. Format: functional. The conditions noted are these: read-out: pA2 (converted).
Test [4] is filed under the species Oryctolagus cuniculus. Nature of the test: Ability to inhibit the contractile effect of […] on rabbit aorta was determined. As to conditions: read-out: pA2 (converted). Format: functional.
The species named for test [5] is Rattus norvegicus. Nature of the test: Ability to inhibit the contractile effect of PGD-2 on rat aorta was determined. As to conditions: read-out: pA2 (converted). Format: functional.
The species entered for test [6] is Cavia porcellus. Nature of the test: Ability to inhibit relaxant effect of PGE-2 on guinea pig trachea was determined. Type of test: functional. The conditions noted are these: read-out: pA2 (converted).
For test [7], the species on record is Cavia porcellus. The test is described as follows: Compound was tested for the concentration that inhibited the bronchoconstriction induced by U 46619 for a period exceeding 2 h. Format: functional.
The species named for test [8] is Rattus norvegicus. Nature of the test: Inhibition of the response to […] in rat colon was determined. Type of test: functional. As to conditions: read-out: pA2 (converted).
The species entered for test [9] is Homo sapiens. The test is described as follows: Ability to inhibit aggregate formation in human platelets induced by collagen. Format: functional.
Test [10] has as its target Thromboxane A2 receptor (Oryctolagus cuniculus). Nature of the test: Ability to inhibit U-46,619-induced contraction of isolated strips of rabbit thoracic aorta, which is the measure of thromboxane receptor antagonism. As to conditions: read-out: pA2 (converted).
A further test deals with T1, Thromboxane A2 receptor (Rattus norvegicus, UniProt P34978).
T1 sequence (P34978 whole entry): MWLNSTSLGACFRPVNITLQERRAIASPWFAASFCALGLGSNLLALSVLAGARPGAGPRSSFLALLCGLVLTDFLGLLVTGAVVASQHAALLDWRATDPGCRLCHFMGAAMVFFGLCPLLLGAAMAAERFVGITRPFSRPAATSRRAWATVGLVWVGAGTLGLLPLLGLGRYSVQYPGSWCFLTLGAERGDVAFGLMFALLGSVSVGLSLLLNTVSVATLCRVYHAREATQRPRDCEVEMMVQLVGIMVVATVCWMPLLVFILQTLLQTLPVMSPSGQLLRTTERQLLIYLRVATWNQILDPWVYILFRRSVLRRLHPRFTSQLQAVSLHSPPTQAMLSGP
The test is described as follows: Ability to inhibit U-46,619-induced contraction of isolated strips of rat aorta, which is the measure of thromboxane receptor antagonism. Format: functional. The conditions noted are these: read-out: pA2 (converted).

The species named for test [11] is Homo sapiens. The test is described as follows: Ability to inhibit aggregate formation in human platelets induced by arachidonic acid. Type of test: functional.
For test [12], the species on record is Cavia porcellus. The test is described as follows: Ability to inhibit the contractile effect of PGE-2 on guinea pig trachea. The conditions noted are these: read-out: pA2 (converted). Type of test: functional.
The species named for test [13] is Oryctolagus cuniculus. Nature of the test: Compound was tested for the antagonist serotonin- and norepinephrine-induced contractions of rabbit aorta. Type of test: functional. The method in brief:
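Rabbit aortic strips contracted with serotonin or norepinephrine and tested in the presence of the antagonist at concentrations up to 2×10^-5 M.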

Test [14] is filed under the species Cavia porcellus. The test is described as follows: Ability to antagonise the actions of crude SRSA on guinea pig ileum was determined. The conditions noted are these: read-out: pA2 (converted). Format: functional.
The species named for test [15] is Rattus norvegicus. The test is described as follows: Ability to inhibit norepinephrine -induced contraction of isolated strips of rat aorta, […]. Format: functional. As to conditions: read-out: pA2 (converted).
Test [16] concerns the target thromboxane A2 (TxA2) receptor (Cavia porcellus, UniProt A0A286Y4I8). Nature of the test: Ability to inhibit U-46,619-induced contraction of isolated strips of guinea pig tracheal chain, which is the measure of thromboxane receptor antagonism. Type of test: functional. The conditions noted are these: read-out: pA2 (converted).
The species entered for test [17] is Cavia porcellus. Nature of the test: Inhibition of the response to PGE-2 in guinea pig ileum was determined. Format: functional. The conditions noted are these: read-out: pA2 (converted).

Take `CC1(C)OC[C@@H](C/C=C\CCCC(=O)O)[C@@H](c2ccccc2)O1`: the Kb in the test filed under Cavia porcellus [1] was 11.2 µM; in the test filed under Oryctolagus cuniculus [3], 6.76 µM; in the test filed under Oryctolagus cuniculus [4] it was 1.62 µM; in the test listed under Rattus norvegicus [5] it was 1.95 µM; in the test listed under Cavia porcellus [6] it was over 20 µM; in the test listed under Rattus norvegicus [8], over 20 µM. Further, the Kb in test [10] was 0.501 µM; at Thromboxane A2 receptor, 0.145 µM; in the test filed under Cavia porcellus [12] it was 10.5 µM; in the test filed under Cavia porcellus [14], over 20 µM; in the test listed under Rattus norvegicus [15], over 20 µM; in test [16] it was 0.263 µM. Also, the Kb in the test filed under Cavia porcellus [17] was over 20 µM. For the same compound, the Concentration in the test listed under Homo sapiens [2] was determined as 100 µM; in the test listed under Oryctolagus cuniculus [13], 20 µM. In the test listed under Cavia porcellus [7], this compound displayed an Activity of 5 mg/kg. Moreover, the KB amounted to 9.12e-06 in the test listed under Homo sapiens [9] and 1.42e-05 in the test filed under Homo sapiens [11].
`O=C(O)CCC/C=C\C[C@H]1COCO[C@@H]1c1ccccc1`: the Kb in [10] is over 20 µM.
Regarding `O=C(O)CCC/C=C\C[C@@H]1COCO[C@@H]1c1ccccc1`, the Kb in test [10] was 0.501 µM.
With `CC1(C)OC[C@H](C/C=C\CCCC(=O)O)[C@@H](c2ccccc2)O1`, the Kb in [10] is over 20 µM.
